We go through 41 molecules from ChEMBL document CHEMBL1122721, “Synthesis and antiarrhythmic activity of new 1-[1-[2-[3-(alkylamino)-2-hydroxypropoxy]phenyl]vinyl]-1 H-imidazoles and related compounds” (J Med Chem, 1984).

Molecules are shown by their SMILES.

For series [1], the system named is Mus musculus. The series can be described thus: Compound was evaluated for ventricular extrasystole activity, 3 min before aconitine infusion, at a dose of 3 mg/kg, intravenously administered in mice; S=significant antiarrhythmic effect. The format is functional, organism-based. Set-up: dose 3 mg/kg. As to conditions: Heart. A digest of the protocol: (§1)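 Aconitine arrhythmia model in pentobarbital-anesthetized male mice (20-35 g). Test compound was given iv 3 min or po 30 min before continuous tail-vein infusion of aconitine (0.685 µg/min). Lead II ECG recorded; onset times of ventricular extrasystole (VES) and ventricular tachycardia (VT) were measured.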

The test system of series [2] is Mus musculus. As to the kind of experiment: Compound was evaluated for ventricular tachycardia activity in intravenously administered mice, 3 min before aconitine infusion, at a dose of 3 mg/kg; S=significant antiarrhythmic effect. The series is classed as functional, organism-based. Set-up: dose 3 mg/kg. As to conditions: Heart. Summed up:
as §1

Series [3] has as its target Adrenergic receptor beta (Cavia porcellus). The series can be described thus: Beta adrenergic receptor blocking activity measured by the inotropic effect was determined 1 hr after pretreament of the right atria in guinea pig.
Series [4] has the same target. As to the kind of experiment: Beta adrenergic receptor blocking activity measured by the chronotropic effect was determined 1 hr after pretreatment of the right atria in guinea pig.
The species entered for series [5] is Cavia porcellus. As to the kind of experiment: Maximal follow rate showing the contractile frequencies of atria to electrical stimulation 10 min after incubation with right atria of guinea pig. The series is classed as functional. Summed up:
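Isolated right atria driven by electrical stimulation (Dawes' method). Maximal follow rate, the highest contractile frequency the atria follow, measured as an index of refractory period 10 min after incubation with compound.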

In series [6] the test system is Mus musculus. As to the kind of experiment: Compound was evaluated for ventricular tachycardia activity in intravenously administered mice, 3 min before aconitine infusion, at a dose of 10 mg/kg; S=significant antiarrhythmic effect. The format is functional, organism-based. Set-up: dose 10 mg/kg. As to conditions: Heart. Summed up: as §1
Series [7] relates to Mus musculus. As to the kind of experiment: Compound was evaluated for ventricular extrasystole activity, 3 min before aconitine infusion, at a dose of 10 mg/kg, intravenously administered in mice; S=significant antiarrhythmic effect. The format is functional, organism-based. Set-up: dose 10 mg/kg. The conditions noted are these: Heart. Summed up: as §1
Series [8] in a line: Lethal dose in mice (LD50) (following i.v. dosing). The conditions noted are these: mouse, in vivo, iv.
Series [9] relates to Mus musculus. The series can be described thus: Compound was evaluated for ventricular extrasystole, 30 min before aconitine infusion, at a dose of 30 mg/kg, perorally administered in mice; S=significant antiarrhythmic effect. The format is functional, organism-based. Set-up: dose 30 mg/kg. As to conditions: Heart. Summed up:
as §1

The subject of series [10] is Mus musculus. The series can be described thus: Compound was evaluated for ventricular tachycardia activity in perorally administered mice, 30 min before aconitine infusion, at a dose of 30 mg/kg; S=significant antiarrhythmic effect. The series is classed as functional, organism-based. Set-up: dose 30 mg/kg. As to conditions: Heart. A digest of the protocol: as §1

Take `C=C(c1ccccc1OCC(O)CNC(C)(C)C)n1cnc2ccccc21` (stereo unspecified): the Activity entry in series [1] and in series [2] was “Anti-arrhythmic” in each case. For the same molecule, the pA2 in [3] is recorded as 7.08; in series [4] it was 7.29.

For the molecule `C=C(c1ccccc1OCC(O)CNC(C)C)n1c(C)cnc1CC` (stereo unspecified), the Decrease in [5] was 9.1%. For the same molecule, the results for the pA2 in series [3] and in series [4] were 6.17 and 5.8, respectively.

`C=C(c1c(C)ccc(C)c1OCC(O)CNC(C)(C)C)n1ccnc1` (stereo unspecified) had a Decrease in series [5] of 17.1%. Moreover, the figures for the pA2 in [3] and in [4] were 6.47 and 6.36, respectively.

`C=C(c1ccc(Cl)cc1OCC(O)CNC)n1ccnc1` (stereo unspecified) showed a Decrease in series [5] of 17.8%. In addition, the pA2 in series [3] was 6.21; in [4], 6.19.

Consider `C=C(c1ccccc1OCC(O)CN(C)C)n1ccnc1` (stereo unspecified), for which the Decrease in series [5] is reported as 30.7%. Further, the Activity entry in series [6] and in [7] was “Anti-arrhythmic” throughout. This molecule registered an LD50 in series [8] of 45.4 mg/kg. For the same molecule, the pA2 came to 6.12 in [3] and 5.41 in series [4].

Regarding `CC(C)NCC(O)COc1ccccc1Cn1ccnc1` (stereo unspecified), in series [5], the Decrease is 14.2%. The results for the pA2 in [3] and in series [4] were 6.66 and 6.69, respectively.

In the case of `C=C(c1cccc(OC)c1OCC(O)CNC(C)C)n1ccnc1` (stereo unspecified), in [5], the Decrease turned out to be 29%. For the same molecule, the values for the pA2 in [3] and in series [4] were 6.99 and 6.64, respectively.

In turn, `C=C(c1cc(Cl)ccc1OCC(O)CNC(C)C)n1ccnc1` (stereo unspecified) showed a Decrease in series [5] of 27.1%. The pA2 in series [3] is reported as 6.41; in series [4] it was 6.3.

As to `C=C(c1c(C)ccc(C)c1OCC(O)CNC(C)C)n1ccnc1` (stereo unspecified), in series [5], the Decrease amounted to 35.7%. Also, the Activity entry in series [1] and in series [2] was “Anti-arrhythmic” throughout. The same molecule returned an LD50 in series [8] of 30.7 mg/kg. Further, the results for the pA2 in series [3] and in series [4] were 6.43 and 6.23, respectively.

Molecule `C=C(c1cc(Cl)c(Cl)cc1OCC(O)CNC(C)C)n1ccnc1` (stereo unspecified) yielded a Decrease in series [5] of 23.8%. The values for the pA2 in series [3] and in series [4] were 6.23 and 6.64, respectively.

With `C=C(c1ccccc1OCC(O)CNC(C)(C)C)n1ccnc1C` (stereo unspecified), the Decrease in [5] was determined as 27.1%. Besides, the pA2 in series [3] and in [4] was 6.97 each time.

`CC(C)=C(c1cc(Cl)ccc1OCC(O)CNC(C)C)n1ccnc1` (stereo unspecified) registered a Decrease in series [5] of 21.6%. For the same molecule, the pA2 in [3] is 5.19; in series [4] it was 4.9.

Take `C=C(c1cc(Cl)cc(C)c1OCC(O)CNC(C)C)n1ccnc1` (stereo unspecified): in series [5], the Decrease came out at 37.9%. Also, the Activity entry in series [1] and in series [2] was “Anti-arrhythmic” in each case. Besides, the LD50 in series [8] worked out at 48.8 mg/kg. In addition, the pA2 is given as 5.93 in [3] and 5.22 in series [4].

In series [5], `C/C=C(\c1ccccc1OCC(O)CNC(C)(C)C)n1ccnc1` (stereo unspecified) displayed a Decrease of 14.5%. Further, the values for the pA2 in series [3] and in series [4] were 7.3 and 7.19, respectively.

With `C=C(c1ccc(Cl)cc1OCC(O)CNC(C)C)n1ccnc1` (stereo unspecified), the Decrease in series [5] stood at 26.3%. For the same molecule, the pA2 worked out at 5.95 in series [3] and 5.86 in series [4].

The molecule `C=C(c1ccccc1OCC(O)CNC(C)C)n1ccnc1` (stereo unspecified) had a Decrease in series [5] of 27.1%. Moreover, the pA2 in series [3] and in series [4] was 6.89 in each case.

For the molecule `C=C(c1ccccc1OCC(O)CN1CCCC1)n1ccnc1` (stereo unspecified), in series [5], the Decrease worked out at 16.7%. For the same molecule, the pA2 was determined as 6.15 in [3] and 6.13 in series [4].

Consider `C=C(c1ccccc1OCC(O)CNC(C)(C)C)n1cccn1` (stereo unspecified), for which the Activity entry in series [6] is given as “Anti-arrhythmic”. The pA2 came out at 8.01 in [3] and 8.1 in series [4].

Consider `CC(C)NCC(O)COc1ccccc1C(C)n1ccnc1` (stereo unspecified), for which the Decrease in series [5] was 15.6%. In addition, the pA2 is 6.83 in series [3] and 6.9 in [4].

`C=C(c1cccc(OC)c1OCC(O)CNC(C)(C)C)n1cnc2ccccc21` (stereo unspecified): the Decrease in series [5] turned out to be 39.2%. Also, the Activity entry in series [1] and in series [2] was “Anti-arrhythmic” each time. For the same molecule, the LD50 in series [8] worked out at 19.8 mg/kg. The pA2 in [3] and in series [4] was 7.03 each time.

Turning to `C=C(c1cc(Cl)cc(C)c1OCC(O)CNC(C)(C)C)n1ccnc1` (stereo unspecified), in series [5], the Decrease amounted to 27.3%. Also, the pA2 in series [3] is on record as 5.04; in series [4], 5.49.

Consider `C=C(c1cc(Cl)ccc1OCC(O)CNC(C)C)n1cccn1` (stereo unspecified), for which the Decrease in series [5] came out at 14.3%. For the same molecule, the figures for the pA2 in [3] and in series [4] were 6.74 and 6.76, respectively.

Take `C=C(c1ccccc1OCC(O)CNC(C)(C)C)n1ccnc1` (stereo unspecified): the Decrease in series [5] is on record as 14.1%. In addition, the pA2 is on record as 8.01 in series [3] and 7.69 in [4].

Take `C=C(c1cc(C)cc(C)c1OCC(O)CNC(C)C)n1ccnc1` (stereo unspecified): the Decrease in [5] is 25.9%. Also, the pA2 in [3] is 6.31; in series [4], 5.55.

In [5], `C=C(c1c(Cl)ccc(Cl)c1OCC(O)CNC(C)(C)C)n1ccnc1` (stereo unspecified) came in with a Decrease of 26.3%. Besides, the values for the pA2 in [3] and in [4] were 5.41 and 5.27, respectively.

The molecule `C=C(c1ccccc1OCC(O)CNC(C)C)n1ccnc1C` (stereo unspecified) showed a Decrease in series [5] of 15%. In addition, the pA2 in [3] and in series [4] was 6.24 in each case.

`C=C(c1c(C)c(C)cc(Cl)c1OCC(O)CNC(C)(C)C)n1ccnc1` (stereo unspecified) returned a Decrease in series [5] of 31.9%. In addition, the Activity entry in series [1] and in [2] was “Anti-arrhythmic” each time. For the same molecule, in series [8], the LD50 was determined as 18.8 mg/kg. Besides, the pA2 in series [3] was determined as 6.21; in series [4], 6.18.

As to `C=C(c1ccccc1OCC(O)CNC(C)C)n1ccc(=O)cc1` (stereo unspecified), in [5], the Decrease is recorded as 13%. For the same molecule, the pA2 in [3] came out at 6.19; in series [4], 6.2.

With `C/C=C(\c1ccccc1OCC(O)CNC(C)C)n1ccnc1` (stereo unspecified), the Decrease in [5] was found to be 18.6%. Also, the pA2 in series [3] was found to be 6.76; in [4] it was 6.52.

Consider `C=C(c1cccc(OC)c1OCC(O)CNC(C)C)n1cnc2ccccc21` (stereo unspecified), for which the Decrease in series [5] is 22.3%. In addition, the pA2 is listed as 6.41 in series [3] and 6.26 in [4].

`C=C(c1cccc(Cl)c1OCC(O)CNC(C)C)n1ccnc1` (stereo unspecified): the Decrease in series [5] came to 28.2%. The results for the pA2 in series [3] and in series [4] were 5.63 and 5.66, respectively.

Consider `C=C(c1cccc(C)c1OCC(O)CNC(C)(C)C)n1ccnc1` (stereo unspecified), for which the Decrease in [5] is recorded as 46.6%. In addition, the Activity result in [1], in series [9], in series [2] and in series [10] was “Anti-arrhythmic” each time. For the same molecule, the LD50 in [8] came to 23.1 mg/kg. The pA2 in series [3] is 5.62; in series [4], 5.81.

The molecule `C=C(c1cc(Cl)cc(Cl)c1OCC(O)CNC(C)(C)C)n1ccnc1` (stereo unspecified) came in with a Decrease in series [5] of 27.1%. The pA2 in series [3] came to 6.51; in [4] it was 6.3.

As for `C=C(c1ccccc1OCC(O)CNC(C)C)n1cnc(C(=O)OCC)c1C` (stereo unspecified), the values for the pA2 in [3] and in series [4] were 6.37 and 6.15, respectively.

Turning to `C=C(c1ccccc1OCC(O)CNC(C)C)n1cccn1` (stereo unspecified), the Decrease in series [5] came to 21.6%. The pA2 in series [3] worked out at 7.75; in series [4], 7.44.

In turn, `C=C(c1ccccc1OCC(O)CNC(C)C)n1cnc2ccccc21` (stereo unspecified) yielded a Decrease in [5] of 16.8%. Further, the pA2 is 6.46 in series [3] and 6.67 in series [4].

Regarding `C=C(c1c(Cl)cc(Cl)cc1OCC(O)CNC(C)C)n1ccnc1` (stereo unspecified), the Decrease in series [5] came to 19.6%. Besides, the pA2 in series [3] was 6.27; in series [4], 6.44.

On to `C=C(c1cc(Cl)cc(Cl)c1OCC(O)CNC(C)C)n1ccnc1` (stereo unspecified), for which the Decrease in [5] is 27.5%. Further, the pA2 is given as 6.64 in series [3] and 6.5 in series [4].

In the case of `C=C(c1ccccc1OCC(O)CNC(C)C)n1cnc(C)c1` (stereo unspecified), the Activity entry in [2] is “Anti-arrhythmic”. The figures for the pA2 in series [3] and in series [4] were 7.16 and 7.19, respectively.

As for `C=C(c1cc(C)cc(C)c1OCC(O)CNC(C)(C)C)n1ccnc1` (stereo unspecified), in series [5], the Decrease is 31.8%. Moreover, the Activity entry in series [1] and in [2] was “Anti-arrhythmic” throughout. Further, the LD50 in series [8] was 15.9 mg/kg. Moreover, the results for the pA2 in [3] and in [4] were 6.58 and 5.55, respectively.

As to `CC(C)NCC(O)COc1ccccc1Cn1cccn1` (stereo unspecified), in [5], the Decrease stood at 28.7%. The pA2 in series [3] was 7.54; in series [4] it was 7.42.

For orientation: pA2 means the negative logarithm of the molar antagonist concentration that doubles the agonist concentration needed for the same response. As usually defined, the LD50 is the dose expected to kill half of the subjects tested. Higher therefore signals lower toxicity.
